The values below come from ChEMBL document CHEMBL1154609, “Synthesis and antibacterial activity of isothiazolyl oxazolidinones and analogous 3(2H)-isothiazolones” (Eur J Med Chem, 2010).

For experiment [1], the system named is Pseudomonas aeruginosa. Description: Antibacterial activity against Pseudomonas aeruginosa ATCC 9027 after 18 hrs by agar dilution method. The settings on record: ATCC 9027, 18 h.
Experiment [2] relates to Salmonella typhimurium. The experiment can be described thus: Antibacterial activity against Salmonella Typhimurium ATCC 1639 after 18 hrs by agar dilution method. The experiment is classed as functional, Salmonella enterica subsp. enterica serovar Typhimurium. The following applies: Salmonella enterica, ATCC 1639, 18 h. Put shortly:
(§1)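 Agar dilution on Mueller Hinton agar; inoculum about 10^6 CFU/mL applied to plates with twofold serial dilutions of compound in distilled water, 0.01 to 100 μg/mL; 37 °C, 18 h. DMSO-supplemented medium at matching dilution run as solvent control. MIC = lowest concentration giving no visible growth on the plate.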

The subject of experiment [3] is Staphylococcus epidermidis. Description: Antibacterial activity against Staphylococcus epidermidis ATCC 12229 after 18 hrs by agar dilution method. The experiment is classed as functional. The following applies: ATCC 12229, 18 h. Summed up: as §1
In experiment [4] the test system is Staphylococcus aureus. Description: Antibacterial activity against Staphylococcus aureus ATCC 29737 after 18 hrs by agar dilution method. In kind it is functional. The settings on record: ATCC 29737, 18 h. Summed up:
as §1

Experiment [5] has as its system Escherichia coli. Description: Antibacterial activity against Escherichia coli ATCC 8739 after 18 hrs by agar dilution method. The experiment is classed as functional. The settings on record: ATCC 8739, 18 h. Put shortly: as §1
Experiment [6] is described as follows: Cytotoxicity against mouse NIH/3T3 cells after 24 hrs by MTT assay. The experiment is classed as cell-based. The settings on record: NIH3T3, 24 h. Put shortly:
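NIH/3T3 normal mouse fibroblasts exposed to compounds for 24 h; viability read by MTT colorimetric assay.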

For experiment [7], the system named is Staphylococcus aureus. The experiment can be described thus: Antibacterial activity against methicillin-resistant Staphylococcus aureus isolate 2 after 18 hrs by agar dilution method. The experiment is classed as functional. The settings on record: isolate 2, 18 h. Summed up:
(§2)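 Agar dilution on Mueller Hinton agar. Inoculum about 10^6 CFU/mL applied to plates holding two-fold serial dilutions of compound in distilled water, 0.01 to 100 μg/mL. Incubated 37 °C for 18 h. DMSO solvent control included. MIC taken as the lowest concentration giving no visible growth on the plate.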

The subject of experiment [8] is Staphylococcus aureus. Description: Antibacterial activity against methicillin-resistant Staphylococcus aureus isolate 1 after 18 hrs by agar dilution method. The experiment is classed as functional. The following applies: isolate 1, 18 h. Summed up: as §2

Values after ≈ are worked out from the molar mass of the structure shown. Bounds are passed on as bounds.

For `O=c1ccsn1-c1cccc(F)c1`, the MIC in experiment [1] turned out to be 12.5 µg/mL (≈ 64 µM); in experiment [2] it was 12.5 µg/mL (≈ 64 µM); in experiment [3], 3.25 µg/mL (≈ 16.6 µM); in experiment [4], 6 µg/mL (≈ 30.7 µM); in experiment [5], 12.5 µg/mL (≈ 64 µM).

Turning to `O=c1ccsn1-c1ccc(Cl)cc1`, the MIC in experiment [1] worked out at 10 µg/mL (≈ 47.2 µM); in experiment [2] it was 10 µg/mL (≈ 47.2 µM); in experiment [3], 1.5 µg/mL (≈ 7.09 µM); in experiment [4], 3 µg/mL (≈ 14.2 µM); in experiment [5] it was 10 µg/mL (≈ 47.2 µM).

As for `O=c1cc(Cl)sn1-c1ccc(Cl)cc1`, the MIC in experiment [1] came out at 0.6 µg/mL (≈ 2.44 µM); in experiment [2], 0.3 µg/mL (≈ 1.22 µM); in experiment [3], 0.1 µg/mL (≈ 0.406 µM); in experiment [4], 0.1 µg/mL (≈ 0.406 µM); in experiment [5], 0.3 µg/mL (≈ 1.22 µM).

As for `O=c1cc(Cl)sn1-c1ccc(N2CCOCC2)c(F)c1`, the MIC in experiment [1] is 12.5 µg/mL (≈ 39.7 µM); in experiment [2], 25 µg/mL (≈ 79.4 µM); in experiment [3], 10 µg/mL (≈ 31.8 µM); in experiment [4], 10 µg/mL (≈ 31.8 µM); in experiment [5], 25 µg/mL (≈ 79.4 µM).

With `CC(=O)c1ccc(N2CC(Cn3sccc3=O)OC2=O)cc1` (stereo not drawn), the MIC turned out to be 100 µg/mL (≈ 314 µM) in experiment [1]; 50 µg/mL (≈ 157 µM) in experiment [2]; 25 µg/mL (≈ 78.5 µM) in experiment [3]; 12.5 µg/mL (≈ 39.3 µM) in experiment [4]; 50 µg/mL (≈ 157 µM) in experiment [5].

Take `O=C1OC(Cn2sccc2=O)CN1c1cccc(Cl)c1` (stereo not drawn): the MIC in experiment [1], in experiment [2], in experiment [3], in experiment [4] and in experiment [5] was 12.5 µg/mL (≈ 40.2 µM) throughout.

For `O=c1cc(Cl)sn1-c1ccccc1`, the MIC in experiment [1] came to 1.25 µg/mL (≈ 5.91 µM); in experiment [2], 0.3 µg/mL (≈ 1.42 µM); in experiment [3], 0.3 µg/mL (≈ 1.42 µM); in experiment [4], 50 µg/mL (≈ 236 µM); in experiment [5], 0.6 µg/mL (≈ 2.83 µM).

Take `O=C1OC(Cn2sccc2=O)CN1c1ccc(C(F)(F)F)cc1` (stereo not drawn): the MIC in experiment [1] is 100 µg/mL (≈ 290 µM); in experiment [2], 100 µg/mL (≈ 290 µM); in experiment [3], 100 µg/mL (≈ 290 µM); in experiment [4], 50 µg/mL (≈ 145 µM); in experiment [5], 100 µg/mL (≈ 290 µM).

In the case of `O=C1OC(Cn2sccc2=O)CN1Cc1ccccc1` (stereo not drawn), the MIC in experiment [1] worked out at 12.5 µg/mL (≈ 43.1 µM); in experiment [2], 12.5 µg/mL (≈ 43.1 µM); in experiment [3], 0.5 µg/mL (≈ 1.72 µM); in experiment [4], 0.5 µg/mL (≈ 1.72 µM); in experiment [5], 12.5 µg/mL (≈ 43.1 µM); in experiment [7], 12.5 µg/mL (≈ 43.1 µM). This compound came in with an MIC in experiment [8] of 8 µg/mL (≈ 27.6 µM). In experiment [6], this compound came in with an IC50 of 273 µg/mL (≈ 940 µM).

Consider `O=c1ccsn1-c1ccc(F)cc1`, for which the MIC stood at 12.5 µg/mL (≈ 64 µM) in experiment [1]; 12.5 µg/mL (≈ 64 µM) in experiment [2]; 3 µg/mL (≈ 15.4 µM) in experiment [3]; 1.5 µg/mL (≈ 7.68 µM) in experiment [4]; 6 µg/mL (≈ 30.7 µM) in experiment [5].

Regarding `O=c1cc(Cl)sn1-c1ccc(C(F)(F)F)cc1`, the MIC in experiment [1] turned out to be 0.1 µg/mL (≈ 0.358 µM); in experiment [2], 12.5 µg/mL (≈ 44.7 µM); in experiment [3], 5 µg/mL (≈ 17.9 µM); in experiment [4] it was 5 µg/mL (≈ 17.9 µM); in experiment [5], 25 µg/mL (≈ 89.4 µM).

With `O=c1ccsn1-c1ccc(N2CCOCC2)c(F)c1`, the MIC in experiment [1] was found to be 25 µg/mL (≈ 89.2 µM); in experiment [2] it was 25 µg/mL (≈ 89.2 µM); in experiment [3], 10 µg/mL (≈ 35.7 µM); in experiment [4] it was 12.5 µg/mL (≈ 44.6 µM); in experiment [5], 25 µg/mL (≈ 89.2 µM).

As to `Cc1ccc(-n2sccc2=O)cc1`, the MIC amounted to 25 µg/mL (≈ 131 µM) in experiment [1]; 25 µg/mL (≈ 131 µM) in experiment [2]; 2 µg/mL (≈ 10.5 µM) in experiment [3]; 25 µg/mL (≈ 131 µM) in experiment [4]; 25 µg/mL (≈ 131 µM) in experiment [5].

On to `O=C1OC(Cn2sccc2=O)CN1c1cccc(F)c1` (stereo not drawn), for which the MIC is 100 µg/mL (≈ 340 µM) in experiment [1]; 100 µg/mL (≈ 340 µM) in experiment [2]; 100 µg/mL (≈ 340 µM) in experiment [3]; 50 µg/mL (≈ 170 µM) in experiment [4]; 100 µg/mL (≈ 340 µM) in experiment [5].

As for `O=c1ccsn1-c1ccccc1`, the MIC turned out to be 12.5 µg/mL (≈ 70.5 µM) in experiment [1]; 25 µg/mL (≈ 141 µM) in experiment [2]; 3.25 µg/mL (≈ 18.3 µM) in experiment [3]; 3.25 µg/mL (≈ 18.3 µM) in experiment [4]; 12.5 µg/mL (≈ 70.5 µM) in experiment [5].

With `O=C(O)c1cn(C2CC2)c2cc(N3CCNCC3)c(F)cc2c1=O` [CIPROFLOXACIN], the MIC in experiment [1] was 0.01 µg/mL (≈ 0.0302 µM); in experiment [2], 0.01 µg/mL (≈ 0.0302 µM); in experiment [3], 1 µg/mL (≈ 3.02 µM); in experiment [4] it was 0.5 µg/mL (≈ 1.51 µM).

For the compound `CC(=O)NC[C@H]1CN(c2ccc(N3CCOCC3)c(F)c2)C(=O)O1` [LINEZOLID], the minimum inhibitory concentration (MIC) in experiment [1] was greater than 100 µg/mL; in experiment [2], greater than 100 µg/mL; in experiment [3], 0.03 µg/mL (≈ 0.0889 µM); in experiment [5], greater than 100 µg/mL; in experiment [8] it was 2 µg/mL (≈ 5.93 µM). In experiment [6], this compound had an IC50 of 465 µg/mL (≈ 1380 µM).

Regarding `CN[C@H](CC(C)C)C(=O)N[C@H]1C(=O)N[C@@H](CC(N)=O)C(=O)N[C@H]2C(=O)N[C@H]3C(=O)N[C@H](C(=O)N[C@H](C(=O)O)c4cc(O)cc(O)c4-c4cc3ccc4O)[C@H](O)c3ccc(c(Cl)c3)Oc3cc2cc(c3O[C@@H]2O[C@H](CO)[C@@H](O)[C@H](O)[C@H]2O[C@H]2C[C@](C)(N)[C@H](O)[C@H](C)O2)Oc2ccc(cc2Cl)[C@H]1O` [VANCOMYCIN], the MIC was greater than 100 µg/mL in experiment [1]; greater than 100 µg/mL in experiment [2]; 0.75 µg/mL (≈ 0.518 µM) in experiment [3]; 0.75 µg/mL (≈ 0.518 µM) in experiment [4]; greater than 100 µg/mL in experiment [5].
